Test results published in ChEMBL document CHEMBL3861959, “Synthesis and antiproliferative evaluation of novel 2-(4H-1,2,4-triazole-3-ylthio)acetamide derivatives as inducers of apoptosis in cancer cells” (Eur J Med Chem, 2016).
Active and inactive are the calls of the source. No cut-off for these calls is given here.

Legend:
A549 [1] = assay: Disruption of mitochondrial membrane potential in human A549 cells after 72 hrs by JC1 staining-based assay; format: functional, cell-based
Summary of the method: (§1)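 Cells seeded and treated with 10, 20 and 50 µM compound. Cells pelleted at 600 × g, resuspended in JC-1 dye, and incubated at 37 °C in 5% CO2 for 15 min. Green monomers mark disrupted membrane potential; orange aggregates mark intact potential.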

[2] = Cytotoxicity against human A549 cells assessed as decrease in cell proliferation after 48 hrs by MTT assay; format: functional, cell-based; details: A549, 48 h
Summary of the method: (§2)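 MTT viability assay in A549, K562 and PC-3 cells. Media carried 10% FBS, 1% L-glutamine and penicillin/streptomycin, at 37 °C in 5% CO2. Cells seeded and left overnight, then exposed to 5–100 µM compound for 48 h. MTT added to 0.5 mg/ml final for 4 h, medium removed, and SDS buffer added. Data given as mean ± SD, analysed by ANOVA/Tukey.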

[3] = Induction of apoptosis in human A549 cells assessed as upregulation of caspase-3 levels using DEVD-pNA substrate by ELISA; format: functional, cell-based
Summary of the method: (§3)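 Supernatant protein measured by Bradford. 200 µg protein incubated with pNA substrate (DEVD-pNA for caspase-3) using a colorimetric kit. Data given as mean ± SD; one-way ANOVA with Tukey test, p < 0.05.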

[4] = Induction of apoptosis in human A549 cells assessed as upregulation of caspase-8 levels at 50 uM using IETD-pNA substrate by ELISA; format: functional, cell-based
A549 [5] = assay: Induction of apoptosis in human A549 cells assessed as downregulation of Bcl-2 levels by […]; format: functional, cell-based
[6] = Cytotoxicity against human T47D cells assessed as cell growth at 10^-5 M after 48 hrs by SRB assay relative to control; format: functional; details: read-out: Activity
Summary of the method: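 Single-dose NCI 60-cell-line screen run under the US NCI protocol. Compounds tested at 10 µM. Read-out is growth percent for each cell line.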

[7] = Cytotoxicity against human MDA-MB-468 cells assessed as cell growth at 10^-5 M after 48 hrs by SRB assay relative to control; format: functional; details: MDA-MB-468, 48 h, read-out: Activity
Summary of the method: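 NCI single-dose primary screen run under the US NCI protocol. Compounds tested at 10 µM across the 60-cell-line panel, with growth percent reported for each line.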

[8] = Selectivity index, ratio of CC50 for human MT4 cells to EC50 for HIV1 3B; format: toxicity, cell-based; details: read-out: Ratio CC50/EC50
Summary of the method: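 HIV-1 IIIB and HIV-2 ROD tested in MT-4 cells by MTT. Serial fivefold dilutions of compound added to triplicate mock- and virus-infected wells. MT-4 cells at 6 × 10^5 cells/mL. Absorbance read at 540/690 nm; median OD of three wells used. CC50 is the concentration reducing mock-infected OD540 by 50%. […]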

PC-3 [9] = assay: Induction of apoptosis in human PC3 cells assessed as downregulation of Bcl-2 levels by […]; format: functional, cell-based
[10] = Induction of apoptosis in human PC3 cells assessed as upregulation of caspase-3 levels using DEVD-pNA substrate by ELISA; format: functional, cell-based; details: PC-3; summary of the method: as §3
PC-3 [11] = assay: Disruption of mitochondrial membrane potential in human PC3 cells at 10 to 50 uM after 72 hrs by JC1 staining-based assay; format: functional, cell-based; summary of the method: as §1
[12] = Cytotoxicity against human PC3 cells assessed as decrease in cell proliferation after 48 hrs by MTT assay; format: functional, cell-based; details: PC-3, 48 h; summary of the method: as §2
K562 [13] = assay: Induction of apoptosis in human K562 cells assessed as downregulation of Bcl-2 levels after 72 hrs by […]; format: functional, cell-based
[14] = (§4) Cytotoxicity against human K562 cells assessed as decrease in cell proliferation after 48 hrs by MTT assay; format: functional, cell-based; details: K562, 48 h; summary of the method: as §2
K562 [15] = assay: as §4; format: functional, cell-based; summary of the method: as §2
K562 [16] = assay: Disruption of mitochondrial membrane potential in human K562 cells after 72 hrs by JC1 staining-based assay; format: functional, cell-based; summary of the method: as §1
[17] = Induction of apoptosis in human K562 cells assessed as upregulation of caspase-3 levels using DEVD-pNA substrate after 72 hrs by ELISA; format: functional, cell-based; summary of the method: as §3

Compound: Cc1ccc(C(C)C)c(OCc2nnc(SCC(=O)Nc3ccc(Cl)cc3)n2Cc2ccccc2)c1
- Activity (A549 [1]): Dose-dependent effect
- IC50 [2]: 7.9 µM
- Activity [3]: Dose-dependent effect
- Activity [4]: Active
- Activity (A549 [5]): Dose-dependent effect
- growth at 10 µM [6]: 78.6%
- growth at 10 µM [7]: 72.3%
- selectivity ratio [8]: < 1

Compound: Cc1ccc(C(C)C)c(OCc2nnc(SCC(=O)Nc3ccc(S(N)(=O)=O)cc3)n2Cc2ccccc2)c1
- Activity (PC-3 [9]): Dose-dependent effect
- growth at 10 µM [6]: 33.3%
- Activity [10]: Dose-dependent effect
- Activity (PC-3 [11]): Active
- growth at 10 µM [7]: 70.5%
- selectivity ratio [8]: < 1
- IC50 [12]: 5.96 µM

Compound: CC(=O)Nc1ccc(OCc2nnc(SCC(=O)Nc3ccc(Br)cc3)n2Cc2ccccc2)cc1
- Activity (K562 [13]): Dose-dependent effect
- IC50 [14]: 7.71 µM
- Activity (K562 [15]): Dose-dependent effect
- Activity (K562 [16]): Dose-dependent effect
- Activity [17]: Dose-dependent effect
- growth at 10 µM [6]: 69.6%
- growth at 10 µM [7]: 77.8%
- selectivity ratio [8]: ≤ 1
